An excerpt weighted towards active compounds, which were near 3.7% of everything screened.
PGE2 EP2 inh – EP2 receptor (human) inhibition | P43116 | C6 glioma cells expressing human EP2, cAMP TR-FRET; cells stimulated with saturating PGE2 | inhibition, % at 25 µM | 260,000 tested, 0.52% active | AID 1422;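 active = percent inhibition above 40 after rounding to a whole number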;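 note: rat C6 glioma host cells with rolipram phosphodiesterase inhibitor present; the protocol text gives 20 µM as final concentration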
Target sequence (P43116 whole entry, looked up): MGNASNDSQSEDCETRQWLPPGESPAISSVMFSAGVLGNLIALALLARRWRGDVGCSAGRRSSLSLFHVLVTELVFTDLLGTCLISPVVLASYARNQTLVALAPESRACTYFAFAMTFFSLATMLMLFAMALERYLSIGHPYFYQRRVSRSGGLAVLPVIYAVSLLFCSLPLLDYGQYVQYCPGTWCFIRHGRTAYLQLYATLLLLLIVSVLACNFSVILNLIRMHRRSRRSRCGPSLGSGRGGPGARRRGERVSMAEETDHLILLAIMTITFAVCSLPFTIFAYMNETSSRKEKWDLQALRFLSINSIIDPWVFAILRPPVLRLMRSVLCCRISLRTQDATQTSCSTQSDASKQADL
EP2 modulator – EP2 receptor (human) modulation | P43116 | induction, % at 25 µM | 260,000 tested, 0.83% active | EP2-expressing cells, cAMP HTRF FRET, PGE2 co-stimulation;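 active = compounds whose cAMP rise, as percent of the full-agonist control response, exceeds 60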;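 note: rat C6 glioma line stably carrying human EP2 under a CMV promoter; the protocol text gives 20 µM as final concentration; 100% = response of wells given 1 µM PGE2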
OX1R antag-1 – blocks the human orexin 1 receptor; CHO/OX1R cells, Fluo-8 calcium fluorescence, orexin A; inhibition, % at 5 µM; 330,000 tested, 0.43% active; AID 434989;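 active = inhibition above its plate's threshold, mean inhibition of all tested compounds on the plate plus 3 SD, cut at about 37% in these data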;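 note: 0% = orexin A challenge wells and 100% = SB-334867-A antagonist wells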
OX1R antag-2 – antagonists of human orexin 1 receptor (OX1R) | OX1R-expressing cells, FRET antagonist read-out | inhibition, % at 6.6 µM | 330,000 tested, 1.8% active; in the data active = inhibition mostly above about 38%, no sharp cut-off; inactive = mostly below about 40%;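 note: 0% = agonist challenge alone and 100% = reference antagonist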
CHO parental Ca – counter-screen for OX1R antagonists: effect in parental CHO cells; parental CHO-K1, ATP-induced calcium, Fluo-8 fluorescence; inhibition, % at 5.6 µM; 330,000 tested, 0.63% active;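 active = inhibition above that plate's mean sample inhibition plus 3 SD, cut at about 26% in these data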;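 note: 0% = ATP-challenged DMSO wells and 100% = DMSO wells without ATP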
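Assay system: parental CHO cells; Read-out basis: percent inhibition of ATP-evoked calcium rise, normalized to controls; Benchmarks: ATP and no-ATP DMSO wells; Compound dosing: single nominal dose of 5.6 µM per compound; Signal: Fluo-8 calcium dye fluorescence; Also added: ATP as calcium-mobilizing challenge; Repeats: singlicate.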
GPR7 antagonist – human neuropeptides B/W receptor 1 antagonism; P48145; GPR7-expressing cells, fluorescence antagonist assay; inhibition, % at 4.4 µM; 290,000 tested, 1.1% active; in the data active = inhibition above about 16%, passing the limit was not always enough;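 note: cells stimulated with the agonist NPW; 0% = agonist with vehicle and 100% = vehicle without agonist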
The depositor's hits bear a star; nt = no result shown; ! = not confirmed by another sample.

SMILES	PGE2 EP2 inh	EP2 modulator	OX1R antag-1	OX1R antag-2	CHO parental Ca	GPR7 antagonist
CCN1CCOC(CC(=O)Nc2cccc(C)c2)C1=O (centres undefined)	5	69*	nt	nt	nt	nt
C=CCOc1ccc(/C=C2\C(=O)N(CC)C(C)=C2C(=O)OC)cc1OC	20	28	nt	nt	nt	nt
N#CSC1CS(=O)(=O)C=C1Cl (centres undefined)	133*	-111	nt	nt	nt	nt
Cc1cc(=O)[nH]c(SCc2nc3ccccc3n2Cc2ccccc2)n1	5	-11	-40	18	-15	-11
COc1cccc2c1C(=O)c1c(O)c3c(c(O)c1C2=O)C[C@](O)(C(C)=O)C[C@H]3O[C@@H]1C[C@@H](N)[C@@H](O)[C@@H](C)O1	nt	nt	4	49*	10	nt
CN(c1ccc(C(=O)N2CCCCC2)cc1)S(=O)(=O)c1ccccc1	19	4	42*	59	38*	-1
CCOP(=O)(OCC)C(C)(C)NC(=O)c1cc([N+](=O)[O-])cc([N+](=O)[O-])c1	4	30	8	59*	-3	-2
Cc1cc(=O)oc(C)c1C(=O)NCC1CCCO1 (centres undefined)	10	16	8	14	3	0
O=C(c1ccc(S(=O)(=O)c2cccc(Cl)c2)c([N+](=O)[O-])c1)N1CCN(c2ccccn2)CC1	4	-65	4	43	33*	12
C/C(=N\Nc1nc2ccccc2s1)c1cccs1	11	1	-22	56*	-19	-18
CCc1nc2n(n1)C(O)c1cc([N+](=O)[O-])ccc1S2 (centres undefined)	8	1	-10	46*	-8	-7
O=C(COC(=O)Cn1cnc2ccccc21)Nc1ccc2c(c1)C(=O)c1ccccc1C2=O	11	-28	-7	24	-10	-6
CCCCC(CC)C(=O)Nc1ncc([N+](=O)[O-])s1 (centres undefined)	10	-35	25	36	38*	-5
Cn1c(N)c(C(=O)Nc2ccccc2F)sc1=S	1	-27	-14	6	-7	-9
Cc1c(NC(=O)/C(C#N)=C/C2CC=CCC2)c(=O)n(-c2ccccc2)n1C (centres undefined)	nt	6	-12	14	-8	1
O=C(C1Cc2ccccc2CN1S(=O)(=O)c1ccccc1[N+](=O)[O-])N1CCOCC1 (centres undefined)	nt	nt	-14	10	-6	nt
Nc1ccccc1C(=O)N/N=C1/C2CN3CCN(C2)CC1(Cc1ccccc1)C3	8	-8	-35	37	-13	1
CC(=O)Nc1ccc(S(=O)(=O)N2CCN(C(=O)CCC3CCCC3)CC2)cc1	9	6	-20	9	-4	20*
Cc1cc([N+](=O)[O-])nn1CCC(=O)Nc1nccs1	12	2	-3	14	-14	-4
CCc1cccc(C)c1NC(=O)COC(=O)Cn1c(C)csc1=O	nt	nt	-30	30	-19	nt
O=[N+]([O-])c1ccc(/C=N/n2c(C3CCCCC3)n[nH]c2=S)cc1	4	5	-28	4	-11	-9
CCCn1cc(SCC(=O)NCC2CCCO2)c2ccccc21 (centres undefined)	15	-29	-28	12	5	-2
CC1(C(=O)N2CC3(CC(c4cccc([N+](=O)[O-])c4)=NO3)C[C@H]2C(=O)NCC(N)=O)CC1 (some centres undefined)	10	13	-6	48*	-2	-6
COc1cccc(C(=O)Nc2ccc3c(c2)CCCN3C(=O)c2cccs2)c1OC	nt	nt	-22	30	-20	-13
CCOc1cc(/C=C2\CN(CC)C/C(=C\c3ccc(O)c(OCC)c3)C2=O)ccc1O	nt	nt	-17	3	-20	-18
SMILES	PGE2 EP2 inh	EP2 modulator	OX1R antag-1	OX1R antag-2	CHO parental Ca	GPR7 antagonist
O=C1C[C@@H]2CCN3C(=O)CCC[C@@H]([C@H]23)[C@@H]1Cc1ccccc1	nt	nt	3	6	-6	nt
COC(=O)CSC1=NS(=O)(=O)c2ccccc21	114*	-16	-7	12	-7	-13
O=C(OCC(=O)N1CCOCC1)c1cc(=O)[nH]c2ccccc12	nt	nt	-13	35*	-11	nt
O=C(Nc1sc(NC(=O)c2cccs2)nc1-c1cccs1)c1ccccc1	18	61*	nt	nt	nt	nt
O=C(CSc1ncccn1)N/N=C/c1cccc([N+](=O)[O-])c1	6	6	-10	72*	8	-2
C/C(Cn1nnc([N+](=O)[O-])n1)=N\NC(=O)c1ccccc1Cl	6	24	8	42*	-9	-11
N#C/C(=C\c1coc2ccc(O)cc2c1=O)C(=O)Nc1nc2ccccc2s1	10	-13	81*	65*	64*	-4
Cc1ccc(Nc2nc(N)c([N+](=O)[O-])c(NCc3ccccc3)n2)cc1	2	74*	-48	20	-42	-37
Cc1ccc(NC(=O)CSc2nc3ccccc3c(=O)n2CCCN2CCCCC2)cc1Cl	7	-94	-19	10	-4	25*
CCN1C(=O)[C@H]2[C@@H](c3ccc(-c4ccc(F)cc4)cc3)N[C@@](CC(C)C)(C(=O)OC)[C@H]2C1=O	nt	nt	-24	18	-16	nt
O=C(c1ccc([N+](=O)[O-])o1)N1CCc2ccccc2C1	4	7	-24	24	0	1
O=C(O)c1cccc(Cn2c(Cl)c(/C=N/NC(=O)c3ccc(O)cc3)sc2=O)c1	3	61*	1	8	-5	-4
Cc1ccc(NNC(=O)c2c(F)cccc2Cl)cc1C	15	-18	-12	1	-6	-1
CN(CC(=O)Nc1ccccc1Cl)C(=O)COC(=O)c1ccc([N+](=O)[O-])s1	nt	nt	-10	43*	0	nt
OC1(C(O)(c2ccc(-c3ccccc3)cc2)c2ccc(-c3ccccc3)cc2)CCCCC1	43*	25	nt	nt	nt	nt
COc1ccc(NS(=O)(=O)c2cccc(C(=O)Nc3cccc(C(=O)O)c3)c2)cc1	nt	nt	-12	12	-2	6
COc1ccc(C(CNC(=O)c2ccc(S(=O)(=O)N3CCCC3)cc2)N2CCOCC2)cc1 (centres undefined)	2	17	-19	9	-5	-1
N#Cc1ccc(Nc2nc(-c3ccc(O)cc3O)cs2)cc1C(F)(F)F	nt	nt	32	53*	2	nt
CC(=O)c1ccc(NC(=O)C2(c3ccccc3)CC2(Cl)Cl)cc1 (centres undefined)	2	-22	4	4	-15	9
CCOc1ccc(NC(=O)Nc2cc(OCC(F)(F)F)cc(OCC(F)(F)F)c2)cc1	7	3	3	46	22	-8
O=C(Nc1ccc(F)cc1)Nc1cc(OCC(F)(F)F)cc(OCC(F)(F)F)c1	7	2	13	31	40*	16
Cc1ccc(N=Nc2c(O)c3ccccc3[nH]c2=O)c(S(=O)(=O)N(C)C)c1	48*!	-17	nt	nt	nt	-6
CC1CN(C(=O)Cn2cnc3c2c(=O)n(C)c(=O)n3C)CC(C)O1 (centres undefined)	18	11	-13	15	4	-5
